Reference: ChEMBL document CHEMBL1124146, “Synthesis of the tumorigenic 3,4-dihydrodiol metabolites of dibenz[a,j]anthracene and 7,14-dimethyldibenz[a,j]anthracene” (1988)

Legend:
Assay type in all cases: functional
Mus musculus [1] = organism: Mus musculus; test: Compound was tested at a dose of 400 nmol for the skin tumor initiating activity expressed as papillomas per mouse
Procedure, shortened: (§1)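 The initiator was applied topically to the shaved skin in 0.2 mL peroxide-free THF; controls received THF only. After 2 weeks, 3.4 nmol TPA in 0.2 mL acetone was given twice weekly. Papillomas were recorded weekly, with random histology. Means were compared by Student's t test.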

Mus musculus [2] = organism: Mus musculus; test: Compound was tested at a dose of 400 nmol for the skin tumor initiating activity expressed as percent of mice with papillomas; procedure, shortened: as §1
Mus musculus [3] = organism: Mus musculus; test: Compound was tested at a dose of 100 nmol for the skin tumor initiating activity expressed as percent of mice with papillomas; procedure, shortened: as §1
Mus musculus [4] = organism: Mus musculus; test: Compound was tested at a dose of 100 nmol for the skin tumor initiating activity expressed as papillomas per mouse; procedure, shortened: as §1

| SMILES | Activity (Mus musculus [1]) | Activity (Mus musculus [2]) | Activity (Mus musculus [3]) | Activity (Mus musculus [4]) |
| --- | --- | --- | --- | --- |
| O[C@H]1[C@H]2O[C@H]2c2c(ccc3cc4ccc5ccccc5c4cc23)[C@@H]1O | 3.95 | 92% |  |  |
| Cc1c2ccc3c(c2c(C)c2c1ccc1ccccc12)C=C[C@H](O)[C@H]3O | 14.7 | 100% | 93% | 9.9 |
| O[C@H]1C=Cc2c(ccc3cc4ccc5ccccc5c4cc23)[C@@H]1O | 0.65 | 39% |  |  |
| Cc1c2ccc3ccccc3c2c(C)c2c1ccc1ccccc12 | 17.3 | 97% | 97% | 8.4 |
| c1ccc2c(c1)ccc1cc3ccc4ccccc4c3cc12 [DIBENZO[A,J]ANTHRACENE] | 0.58 | 29% |  |  |
